MLL AF4-AF9 inh – blocks AF4 peptide binding to human AF9; P42568; AlphaScreen, biotin-AF4 peptide binding to FLAG-AF9; actives 0.47% (n = 350,000); inhibition, % at 10 µM;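 active = every replicate reaching a set inhibition limit, whatever the replicate mean, cut at about 25% in these data; inconclusive = mean inhibition reaches that limit but some replicates miss it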;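 also: 0% = plate neutral control median and 100% = total signal loss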
rRNA inh HTS – inhibits bacterial ribosomal RNA function over humanized ribosomes. E. coli WT GFP vs humanized-ribosome RFP mutants, fluorescence, 24 h; active compounds read low; DMSO median 0, no signal -100. GFP signal change (wild-type ribosome), % (no concentration beside the values). actives 1.6% (n = 350,000);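 active = significant combined selectivity score with lowered wild-type GFP, culture density cut under 30%, mutant RFP and density less affected; inactive = any of these conditions unmet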
RAD52 inh – blocks human RAD52 DNA annealing; recombinant RAD52 DNA annealing, FRET fluorescence; inhibition, % at 18.7 µM; actives 0.46% (n = 360,000); AID 651710;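 active = every replicate showing at least 50% inhibition; inconclusive = mean inhibition at least 50% but not in every replicate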
E-sel inducer – E-selectin induction on HUVECs; P16581; HUVEC E-selectin immunofluorescence imaging; normalized: neutral wells 0, TNF-alpha wells 100; activation, % at 7.58 µM; actives 0.37% (n = 260,000); AID 686992;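 active = mean E-selectin-positive cell signal at least 10% of the positive control, reached in at least 60% of replicates, without over 20% cell loss; inconclusive = no rule given, readout overlaps actives, possibly toxicity-flagged; inactive = the rest, including those meeting only one limit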
Target sequence (P16581 whole entry, looked up): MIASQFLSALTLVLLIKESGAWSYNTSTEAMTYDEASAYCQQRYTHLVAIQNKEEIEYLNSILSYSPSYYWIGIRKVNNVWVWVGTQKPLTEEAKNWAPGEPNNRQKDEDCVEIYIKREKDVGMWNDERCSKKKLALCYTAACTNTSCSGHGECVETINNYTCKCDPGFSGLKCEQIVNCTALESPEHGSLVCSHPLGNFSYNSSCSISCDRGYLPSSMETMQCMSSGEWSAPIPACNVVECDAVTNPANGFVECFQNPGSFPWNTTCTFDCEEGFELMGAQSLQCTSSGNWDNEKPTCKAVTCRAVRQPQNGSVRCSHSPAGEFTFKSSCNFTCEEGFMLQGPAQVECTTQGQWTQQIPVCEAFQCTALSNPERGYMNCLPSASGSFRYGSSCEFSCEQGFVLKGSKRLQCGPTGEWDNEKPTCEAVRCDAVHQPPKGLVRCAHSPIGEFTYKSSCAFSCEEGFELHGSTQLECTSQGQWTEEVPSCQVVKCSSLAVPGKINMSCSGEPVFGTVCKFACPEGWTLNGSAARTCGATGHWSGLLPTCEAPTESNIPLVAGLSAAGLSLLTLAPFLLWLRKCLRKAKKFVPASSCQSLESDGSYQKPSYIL
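material = human umbilical vein endothelial cells (HUVEC), E-selectin induction | quantity = 3,000 cells/well | medium = EGM-2 growth medium on 0.1% gelatin-coated wells | technique = immunofluorescence imaging | read-out basis = % PE-positive cells | control set = TNF-alpha positive control, DMSO neutral control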
RAD54 inh – inhibitors of human RAD54 branch migration; Q92698; RAD54 Holliday junction branch migration, FAM/BHQ fluorescence; inhibition, % at 10.4 µM; actives 0.14% (n = 360,000);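 active = mean normalized replicate activity at least 40 and at least half of replicates scoring 40 or more; inconclusive = only one of the two criteria met; inactive = mean below 40 and under half of replicates reaching 40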;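 also: 0% = median of neutral control wells and 100% = median of positive control wells; inhibitors cause a drop in the FAM fluorescence signal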
GSIS activator – primary screen for activators of insulin secretion dependent on glucose, INS-1E cells, GLuc reporter luminescence. INS-1E GLuc reporter insulin secretion, 2-3 h. activation, % at 16.6 µM. actives 0.61% (n = 370,000). AID 743287;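 active = lowest replicate activation of at least 40%, so every replicate reaches that level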;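 also: 0% = median of neutral control wells and 100% = median of IBMX positive control wells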
* hit, by the source's call; ? = inconclusive; · = not tested or not shown. In the library only some 2.6% were active in any assay of this set; here they are far more common.

SMILES	MLL AF4-AF9 inh	rRNA inh HTS	RAD52 inh	E-sel inducer	RAD54 inh	GSIS activator
O=C(Nc1cccc(Cl)c1)N1C[C@@H]2[C@H](c3ccccc31)[C@@H](CO)N2C(=O)c1cccnc1	-1	-51*	-3	0	1	-9
O=[N+]([O-])c1cccc(-c2csc(N/N=C/c3cccc(O)c3)n2)c1	4	-42*	-15	·	·	4
COC(=O)C1=C(C)NC(C)=C(C(=O)OC)C1c1ccc(C)o1	1	·	-11	·	-11	·
COc1ccc(N2CCN(c3ncnc4scc(-c5ccc(F)cc5)c34)CC2)cc1	16	-24*	-9	·	-5	14
Cc1nc(C(Cl)(Cl)Cl)nc2[nH]ccc(=O)c12	1	-14	-31	·	·	130*
O=C(O)c1cccc(S(=O)(=O)Nc2ccccc2Cc2ccccc2)c1	44*	-5	-5	1	2	-2
COc1ccc(-n2c(N)c(C(=O)NCc3ccco3)sc2=S)cc1	·	·	·	·	-8	·
COc1ccccc1NC(=O)N1C[C@H](O)COC[C@@H]2O[C@H](CC(=O)NCc3ccccc3)CC[C@H]21	-5	-4	1	0	1	-1
O=c1cc[nH]c2c1ccc1c(=O)cc[nH]c12	0	9	-20	1	-13	-4
COc1ccccc1NC(=O)N[C@@H]1CC[C@@H](CCNS(=O)(=O)c2ccc(F)cc2)O[C@@H]1CO	0	-1	4	-3	-3	18
O=C(NNC(=O)c1cc2cc3ccccc3nc2s1)c1cccc(C(F)(F)F)c1	·	·	·	·	5	75*
Cc1cc(N2CCCCC2)ccc1[N+](=O)[O-]	2	-43*	-9	·	·	·
COc1ccc(-c2noc(CCC(=O)Nc3cccnc3)n2)cc1OC	·	·	·	·	-3	66*
C[C@@H]1CN([C@@H](C)CO)C(=O)c2c(c3ccccc3n2C)-c2ccccc2CO[C@H]1CN(C)Cc1cccc2c1OCCCO2	13	0	5	1	·	-12
COc1ccc(S(=O)(=O)N(C)C[C@H]2OCCCC[C@H](C)Oc3ccc(NC(=O)CCCN(C)C)cc3C(=O)N([C@@H](C)CO)C[C@H]2C)cc1	1	0	-1	0	6	7
C[C@H](CO)N1C[C@H](C)[C@@H](CN(C)C(=O)c2cnccn2)Oc2ncc(/C=C/c3ccccc3)cc2C1=O	2	-3	-3	0	-4	-3
CCC1COC(c2cccn2Cc2ccc(Cl)cc2)=N1 (centres undefined)	2	-22*	-8	·	-6	-16
CC(C)NC(=O)N(C)C[C@@H]1Oc2ccc(NC(=O)CCC(F)(F)F)cc2C(=O)N([C@@H](C)CO)C[C@H]1C	-2	5	4	-4	-2	26
COc1ccc(C2N(c3ccccc3)C(=O)C2(F)F)cc1OC (centres undefined)	-2	-23*	-9	1	-2	44*
S=c1[nH]nc(SCc2ccccc2)c2[nH]cnc12	-4	-17*	-21	1	3	-13
CCOC(=O)c1nc(SC)n(C)c1C(=O)OCC	-2	0	-7	0	-5	54*
Cc1ccc(C)c(Nc2cc(C(=O)NCc3cccnc3)c3ccccc3n2)c1	4	-26*	-24	5	-5	25
COC(=O)[C@H]1[C@H](CO)[C@H]2Cn3c(ccc(C4=CCCCC4)c3=O)[C@H]2N1Cc1cccnc1	-1	-3	-13	0	·	11
COc1ccc(NC(=O)N2CCCCN3[C@H](CO)[C@H](c4ccc(C5=CCCC5)cc4)[C@@H]3C2)cc1	-6	·	4	·	-1	·
COc1ccc2c3c(n(C)c2c1)[C@H](CO)N(Cc1ccc(Cl)cc1)CC31CCN(CC2CC2)CC1	30*	-46	17	0	·	-19
Cc1ccccc1CSCc1ccc(C(=O)NCCCN2CCOCC2)o1	4	11	-17	·	-3	46*
COc1ccc(C(=O)c2sc(Nc3ccccc3)nc2N)cc1OC	8	-49	-15	-2	5	43*
C#CC[N+]1(CC#Cc2ccccc2)CCCC1	·	·	·	·	4	2

Source: PubChem (Broad Institute)
